Test results reported in ChEMBL document CHEMBL3588754, “Parallel Synthesis of Hexahydrodiimidazodiazepines Heterocyclic Peptidomimetics and Their in Vitro and in Vivo Activities at μ (MOR), δ (DOR), and κ (KOR) Opioid Receptors” (J Med Chem, 2015).

How the values were obtained:
[1] = target: Kappa-type opioid receptor (Cavia porcellus, UniProt P41144); experiment: Displacement of [3H]U69593 from kappa opioid receptor in guinea pig cortices and cerebella by competition binding assay
Outline: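 Guinea pig cortex and cerebellum membranes were prepared in 50 mM Tris pH 7.4 with 10 mM MgCl2. Assay used 2 nM [3H]U69,593, incubated 2 h at 25 °C. Unlabeled U50,488 defined nonspecific binding. Filtration was through GF/B filters, with scintillation counting. Ki is mean ± SD of two experiments, each in duplicate.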

[2] = target: Mu-type opioid receptor (Rattus norvegicus, UniProt P33535); experiment: Displacement of [3H]DAMGO from mu opioid receptor in rat cortices by competition binding assay
Outline: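 Rat cortex membranes were prepared in 50 mM Tris pH 7.4, preincubated at 37 °C for 30 min, and resuspended with 2 mg/mL bovine serum. Assay used 2 nM [3H]DAMGO. Binding was stopped by filtration through BSA-soaked GF/B filters, followed by scintillation counting. IC50 was converted to Ki. Values are mean ± SD of two experiments, each in duplicate.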

[3] = target: Delta-type opioid receptor (Rattus norvegicus, UniProt P33533); experiment: Displacement of [3H]DPDPE from delta opioid receptor in rat cortices by competition binding assay
Outline: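 Rat cortex membranes were prepared in 50 mM Tris pH 7.4 with 10 mM MgCl2 and 200 μM PMSF. Assay used 2 nM [3H]DPDPE, incubated 2.5 h at 25 °C. Unlabeled DPDPE defined nonspecific binding. Filtration was through BSA-soaked GF/B filters, with scintillation counting. Ki is mean ± SD of two experiments, each in duplicate.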

[4] = system: Mus musculus; experiment: Antinociceptive effect in po dosed C57BL/6 mouse assessed as tail withdrawal latency measured up to 2 hrs by 55 degC Warm water tail withdrawal assay; format: functional; settings: C57BL/6, Tail
[5] = species on record: Mus musculus; experiment: Ratio of ED50 for antinociceptive effect in C57BL/6 mouse by 55 degC Warm water tail withdrawal assay to ED50 for analgesic activity in C57BL/6 mouse by acetic acid writhing assay; format: functional
Outline: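 Index from ip ED50 values in adult male C57BL/6J mice given ip doses in 1:1:8 ethanol/Tween-80/saline (n = 8/dose). Tail-withdrawal: 55 °C water, read at 30 min, % antinociception against baseline with a 15 s cutoff. Writhing: 0.9% acetic acid ip 25 min post-dose, writhes counted over 15 min, compared with vehicle. ED50 from regression; ratio is tail-withdrawal/writhing.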

[6] = system: Mus musculus; experiment: Antinociceptive effect in icv dosed C57BL/6 mouse assessed as tail withdrawal latency measured up to 2 hrs by 55 degC Warm water tail withdrawal assay; format: functional
[7] = system: Mus musculus; experiment: Antinociceptive effect in ip dosed C57BL/6 mouse assessed as tail withdrawal latency measured up to 2 hrs by 55 degC Warm water tail withdrawal assay; format: functional; settings: C57BL/6, Tail
[8] = target: Delta-type opioid receptor (Homo sapiens, UniProt P41143); experiment: Agonist activity at delta opioid receptor (unknown origin) expressed in CHO-K1 cells assessed as inhibition of forskolin-induced cAMP accumulation by FRET assay; format: functional, cell-based
Outline: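 CHO cells stably expressing DOR, plated at 20 000 cells/well (figure legend: 100 000). Exposed to test agent with 4 μM forskolin (legend: 1 μM) in 1× PBS with 1 mM […] for 30 min at rt. HTRF cAMP read-out with europium cryptate and d2 in lysis buffer for 1 h. EC50 ± SEM from three experiments, two replicates each.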

CC(C)C[C@H]1CN2C(=CC3=NC[C@H](C(C)C)N3C[C@@H]2Cc2ccccc2)N1CCc1ccccc1
Ki [1]: 1400 nM
Ki [2]: 2750 nM
Ki [3]: 1020 nM

CC(C)[C@H]1CN=C2C=C3N(CCc4ccccc4)[C@@H](Cc4ccc(O)cc4)CN3[C@@H](Cc3ccccc3)CN21
Ki [1]: 1900 nM
Ki [2]: 1110 nM
Ki [3]: 1380 nM

Oc1ccc(C[C@H]2CN3C(=CC4=NC[C@H](Cc5ccccc5)N4C[C@@H]3Cc3ccccc3)N2)cc1
Ki [1]: 8390 nM
Ki [2]: 566 nM
Ki [3]: 2090 nM

CC(C)[C@H]1CN=C2C=C3N[C@@H](Cc4ccc(O)cc4)CN3[C@@H](Cc3ccccc3)CN21
Ki [1]: 1950 nM
Ki [2]: 5040 nM
Ki [3]: ≥ 10000 nM

CN1CC[C@]23c4c5ccc(O)c4O[C@H]2[C@@H](O)C=C[C@H]3[C@H]1C5 [MORPHINE]
ED50 [4]: 2.07 mg/kg
Ratio ED50 [5]: 2.23
Activity [6]: Dose-dependent effect
ED50 [7]: 3.91 mg/kg

Oc1ccc(C[C@H]2CN3C(=CC4=NC[C@H](Cc5ccc(O)cc5)N4C[C@@H]3Cc3ccc(O)cc3)N2)cc1
Ki [1]: 3760 nM
Ki [2]: 552 nM
Ki [3]: 316 nM

CC(C)C[C@H]1CN2C(=CC3=NC[C@H](Cc4ccccc4)N3C[C@@H]2Cc2ccc(O)cc2)N1
Ki [1]: 3440 nM
Ki [2]: 1330 nM
Ki [3]: 57 nM
EC50 [8]: 6360 nM

Oc1ccc(C[C@H]2CN3C(=CC4=NC[C@H](Cc5ccccc5)N4C[C@@H]3Cc3ccc(O)cc3)N2)cc1
Ki [1]: 4140 nM
Ki [2]: 1180 nM
Ki [3]: 338 nM
